Assay results as given in publication PMC3993931 (Journal of Medicinal Chemistry, 2014).

Assays:
[1] = cited from earlier work
[2] = tested on: colorectal tumor xenograft; conditions: cited from earlier work
[3] = Aqueous stability, pH 4.88; type: physicochemical; conditions: Figure 3 conditions generally, especially acidic (pH 4.88)
[4] = tested on: HCT116 cells; experiment: Cell viability assay; type: cell-based, human; conditions: for IC50: Homo sapiens, HCT-116, read-out: antiproliferative activity
How it was run: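 HCT116 cells (ATCC) were grown in DMEM with 10% FBS at 37 °C, 5% CO2. They were seeded at 1 × 10^4 cells/well and treated 24 h later with a range of test-compound concentrations or 1% EtOH solvent control. After 48 h, viability was read by MTT per the kit instructions.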

[5] = tested on: HCT116 xenograft; experiment: In vivo efficacy, HCT116 xenograft mouse model
[6] = tested on: VEGFR2; experiment: Immunoblot of xenograft tumors for RTK; type: in vivo, mouse; conditions: higher dose (0.25 mg/kg), end of efficacy study
[7] = tested on: met proto-oncogene receptor (MET); experiment: Immunoblot analysis for RTK; type: cell-based, human; conditions: HCT116, 24 h
How it was run: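 HCT116 cells were seeded at 4 × 10^5 cells/well in 6-well plates and dosed the next day with graded test-compound concentrations or 1% EtOH. After 24 h, whole-cell lysates were made in PhosphoSafe buffer, protein was quantified by BCA, and equal protein was run on 4–12% SDS-PAGE. Blots on PVDF were probed with anti-Met plus secondary antibody, with chemiluminescent detection.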

CC[C@H](C)[C@H]1C(=O)N2CCC[C@H]2C(=O)O[C@H](C(C)(C)C)C[C@@H](C)C[C@H](O)[C@@H](C)C2=N[C@@H](CCC(=O)N[C@@H](Cc3ccc(OC)cc3)C(=O)N(C)[C@@H](C)C(=O)N1C)CS2 [Compound 34-epi-1a, apratoxin S6]
potency relative to 1a ([1]; ref 2a): same potency

CC[C@H](C)[C@H]1C(=O)N2CCC[C@H]2C(=O)O[C@H](C(C)(C)C)C[C@@H](C)C[C@H](O)[C@H](C)C2=N[C@@H](CCC(=O)N[C@@H](Cc3ccc(OC)cc3)C(=O)N(C)[C@@H](C)C(=O)N1C)CS2 [Compound 1a, apratoxin S4]
potency and efficacy versus apratoxin A ([2]; colorectal tumor xenograft model ref 2a): greater potency and efficacy
tolerability in vivo ([2]; ref 2a): much better tolerated
relative in vitro stability [3]: somewhat less stable than 1c

CC[C@H](C)[C@H]1C(=O)N2CCC[C@H]2C(=O)O[C@H](C(C)(C)C)C[C@@H](C)C/C=C/C2=N[C@@H](CCC(=O)N[C@@H](Cc3ccc(OC)cc3)C(=O)N(C)[C@@H](C)C(=O)N1C)CS2 [apratoxin E]
activity relative to other apratoxins ([1]; ref 1c): much reduced activity

CC[C@H](C)[C@H]1C(=O)N2CCC[C@H]2C(=O)O[C@H](C(C)(C)C)C[C@@H](C)C[C@H](O)C(C)(C)C2=N[C@@H](CCC(=O)N[C@@H](Cc3ccc(OC)cc3)C(=O)N(C)[C@@H](C)C(=O)N1C)CS2 [Compound 1c, Apratoxin S8]
IC50 [4]: 1 to 2 nM
tumor growth inhibition ([5]; 0.1 mg/kg (~2 μg/mouse) daily ip for 16 days): about 50%
effect on tumor growth ([5]; 0.25 mg/kg (~5 μg/mouse) daily ip for 16 days): strongly retarded the tumor growth
signs of toxicity (weight loss, abnormal behavior) ([5]; 0.1 and 0.25 mg/kg daily ip for 16 days): did not observe signs of toxicity
VEGFR2 expression levels in tumors [6]: detectable reduction in VEGFR2 expression levels

CC[C@H](C)[C@H]1C(=O)N2CCC[C@H]2C(=O)O[C@H](C(C)(C)C)C[C@@H](C)C[C@H](O)[C@H](C)C2=N[C@H](CCC(=O)N[C@@H](Cc3ccc(OC)cc3)C(=O)N(C)[C@@H](C)C(=O)N1C)CS2 [Compound 1d, Apratoxin S9]
potency in reducing MET levels [7]: picomolar (subnanomolar) potency
relative in vitro stability [3]: slightly enhanced compared with that of 1a
fold potency over the other apratoxins ([4]; all three assays (cell growth, MET levels, VEGF-A secretion)): 2–3 fold

CC[C@H](C)[C@H]1C(=O)N2CCC[C@H]2C(=O)O[C@H](C(C)(C)C)C[C@@H](C)C[C@H](O)CC2=N[C@@H](CCC(=O)N[C@@H](Cc3ccc(OC)cc3)C(=O)N(C)[C@@H](C)C(=O)N1C)CS2 [Compound 1b, Apratoxin S7]
relative in vitro stability [3]: somewhat less stable than 1c
IC50 [4]: 1 to 2 nM
